Assay results: PMC6166782 (Science signaling, 2018)
Like-named read-outs stand apart in the source and are kept apart here. Values belong to the molecule of their own block, whether it stands above or below them.

Columns and labels:
pHsp72 [1] = biological target: T1, pHsp72 (Homo sapiens, UniProt P0DMV8, T66S); assay: Isothermal titration calorimetry, nucleotide binding to pHsp72; conditions: ITC; ratio of Kd
Target sequence in this assay (P0DMV8 2-641 T66S): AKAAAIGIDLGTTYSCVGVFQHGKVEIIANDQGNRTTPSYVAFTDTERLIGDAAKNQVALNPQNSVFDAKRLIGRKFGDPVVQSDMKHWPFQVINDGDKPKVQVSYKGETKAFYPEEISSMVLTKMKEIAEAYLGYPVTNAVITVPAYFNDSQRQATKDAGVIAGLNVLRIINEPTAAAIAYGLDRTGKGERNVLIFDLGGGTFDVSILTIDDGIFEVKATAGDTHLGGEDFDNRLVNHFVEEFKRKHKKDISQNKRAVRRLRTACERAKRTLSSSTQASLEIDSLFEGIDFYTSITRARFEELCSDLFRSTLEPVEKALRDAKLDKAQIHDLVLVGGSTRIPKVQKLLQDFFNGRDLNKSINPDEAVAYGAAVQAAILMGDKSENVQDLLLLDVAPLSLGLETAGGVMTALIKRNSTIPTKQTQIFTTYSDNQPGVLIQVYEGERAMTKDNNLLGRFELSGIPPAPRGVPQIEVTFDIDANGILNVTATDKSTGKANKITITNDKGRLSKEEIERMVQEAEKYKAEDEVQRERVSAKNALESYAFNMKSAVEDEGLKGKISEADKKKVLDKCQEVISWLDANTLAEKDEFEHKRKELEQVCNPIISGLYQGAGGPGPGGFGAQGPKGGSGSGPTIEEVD

unphosphorylated Hsp72 [2] = biological target: T2, unphosphorylated Hsp72 (Homo sapiens, UniProt P0DMV8); assay: Fluorescence polarization peptide binding, unphosphorylated Hsp72
In short: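 Unphosphorylated Hsp72 serially diluted in Buffer A (pH 7.5, 10 mM MgCl₂). ADP state: 125 μM ADP plus 20 nM F-NR, several hours at room temperature to equilibrium. ATP state: 2 mM ATP for 2 min, then 20 nM F-NR, read after 10 min. FP at 25°C, ex 490/em 535 nm. Kd from one-site nonlinear fit; ATP Kd divided by ADP Kd.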
Target sequence in this assay (P0DMV8 whole entry): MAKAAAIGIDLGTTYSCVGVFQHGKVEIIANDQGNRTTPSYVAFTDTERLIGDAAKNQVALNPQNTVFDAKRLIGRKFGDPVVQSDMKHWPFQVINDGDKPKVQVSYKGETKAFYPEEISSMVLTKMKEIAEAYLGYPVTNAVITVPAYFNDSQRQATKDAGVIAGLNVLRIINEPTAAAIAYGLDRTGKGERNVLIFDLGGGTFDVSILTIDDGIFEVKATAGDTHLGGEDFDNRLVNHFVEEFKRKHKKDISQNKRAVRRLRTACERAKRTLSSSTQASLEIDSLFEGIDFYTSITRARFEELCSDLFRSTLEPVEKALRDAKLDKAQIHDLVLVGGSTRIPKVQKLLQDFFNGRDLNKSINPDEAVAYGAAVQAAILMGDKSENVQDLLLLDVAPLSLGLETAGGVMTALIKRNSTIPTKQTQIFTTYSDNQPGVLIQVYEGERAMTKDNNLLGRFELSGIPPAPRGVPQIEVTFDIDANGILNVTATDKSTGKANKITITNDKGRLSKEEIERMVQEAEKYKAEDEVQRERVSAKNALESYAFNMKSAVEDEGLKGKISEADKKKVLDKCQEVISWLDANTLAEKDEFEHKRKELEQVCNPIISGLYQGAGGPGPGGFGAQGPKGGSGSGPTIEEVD

pHsp72 [3] = biological target: T1, pHsp72; assay: Peptide release kinetics in the presence of Hsp110, pHsp72; type: biochemical; conditions: read-out: koff, ATP, excess of unlabeled peptide, Hsp110
In short: (§1)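 50 μM pS66 or unphosphorylated Hsp72 was equilibrated for several hours at room temperature with 20 nM F-NR and 125 μM ADP in Hepes–KOH pH 7.5 buffer (10 mM MgCl₂, 2 mM DTT). ATP was then added to 2 mM final, with 150 μM unlabelled peptide and 125 μM Hsp110. FP (ex 490/em 535 nm, 25°C) was read every 30 s for 4000 s. koff given as mean ± SEM of six experiments.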
Target sequence in this assay (P0DMV8 whole entry T66S): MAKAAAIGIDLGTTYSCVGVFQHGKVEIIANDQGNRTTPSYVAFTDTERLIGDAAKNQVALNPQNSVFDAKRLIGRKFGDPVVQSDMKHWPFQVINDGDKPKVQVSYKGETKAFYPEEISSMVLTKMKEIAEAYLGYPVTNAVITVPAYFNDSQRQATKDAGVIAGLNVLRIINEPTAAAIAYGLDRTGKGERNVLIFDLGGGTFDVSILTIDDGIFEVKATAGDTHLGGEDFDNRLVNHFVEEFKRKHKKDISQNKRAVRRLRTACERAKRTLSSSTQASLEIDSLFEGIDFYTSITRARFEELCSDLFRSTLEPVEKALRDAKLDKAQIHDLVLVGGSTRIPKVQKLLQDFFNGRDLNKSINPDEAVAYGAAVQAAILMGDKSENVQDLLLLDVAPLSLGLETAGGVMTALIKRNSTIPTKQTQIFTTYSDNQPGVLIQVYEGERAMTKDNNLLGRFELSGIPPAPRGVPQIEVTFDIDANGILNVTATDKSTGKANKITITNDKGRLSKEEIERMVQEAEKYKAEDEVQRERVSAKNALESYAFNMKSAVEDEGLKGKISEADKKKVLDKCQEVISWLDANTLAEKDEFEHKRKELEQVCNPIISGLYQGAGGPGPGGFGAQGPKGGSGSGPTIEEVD

pHsp72 [4] = biological target: T1, pHsp72; assay: Kinetics of substrate peptide release, pHsp72; type: biochemical; conditions: pH 7.5, read-out: koff, excess of unlabeled peptide (ADP state)
In short: (§2)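 50 μM Hsp72 (pS66 or unphosphorylated) was pre-equilibrated at room temperature with F-NR and 125 μM ADP in Hepes–KOH pH 7.5 buffer with 10 mM MgCl₂. ADP state: 40 nM F-NR for over 5 h, then 150 μM unlabelled NR. ATP state: 20 nM F-NR, then 2 mM ATP plus 150 μM unlabelled peptide, read every 30 s for 4000 s (mean ± SEM, five assays). FP at 25°C; koff was fitted.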
Target sequence in this assay (P0DMV8 whole entry T66S): as above

unphosphorylated Hsp72 [5] = biological target: T2, unphosphorylated Hsp72; assay: Kinetics of substrate peptide release, unphosphorylated Hsp72; type: biochemical; conditions: pH 7.5, read-out: koff, excess of unlabeled peptide (ADP state)
In short: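 Hsp72 (50 μM) preloaded at room temperature with F-NR in 125 μM ADP, Buffer A (25 mM Hepes-KOH pH 7.5, 150 mM KCl, 10 mM MgCl₂, 2 mM DTT). ADP state: 40 nM F-NR, >5 h, then chased with 150 μM unlabelled NR. ATP state: 20 nM F-NR, then 2 mM ATP plus 150 μM unlabelled peptide. FP read over time at 25°C; koff fitted. Mean ± SEM, four (ADP) or five (ATP) runs.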
Target sequence in this assay (P0DMV8 whole entry): as the sequence (P0DMV8 whole entry) above

unphosphorylated Hsp72 [6] = biological target: T2, unphosphorylated Hsp72; assay: Peptide release kinetics in the presence of Hsp110, unphosphorylated Hsp72; type: biochemical; conditions: read-out: koff, ATP, excess of unlabeled peptide, Hsp110
In short: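 Unphosphorylated Hsp72 (50 μM) equilibrated for several hours at room temperature with 20 nM F-NR and 125 μM ADP in Buffer A (pH 7.5, 150 mM KCl, 10 mM MgCl₂). Release triggered by 2 mM ATP (final) with 150 μM unlabelled peptide and 125 μM His-tagged, E. coli-expressed Hsp110. FP (ex 490/em 535 nm, 25°C) every 30 s for 4000 s; koff fitted. Mean ± SEM, six experiments.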
Target sequence in this assay (P0DMV8 whole entry): as above

spindle assembly = conditions: ref [9]; cited from earlier work
pHsp72 [7] = biological target: T1, pHsp72; assay: ATP mediated substrate release assay, pHsp72; type: biochemical; conditions: 100 μM VER-155008, 2 mM ATP; Fig. S7, C to E; protein form not given
In short: (§3)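 Full-length Hsp72 (unphosphorylated, or pSer66 genetically encoded in E. coli) at 50 μM was equilibrated at room temperature for several hours with 20 nM F-NR or F-ALLQ peptide and 125 μM ADP in Buffer A (Hepes-KOH pH 7.5, 10 mM MgCl₂, 2 mM DTT). ATP was added to 2 mM final, with 100 μM VER-155008 included. FP (ex 490/em 535 nm, 25°C) was read before ATP, then every 30 s for 4000 s.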
Target sequence in this assay (P0DMV8 2-641 T66S): as the sequence (P0DMV8 2-641 T66S) above

unphosphorylated Hsp72 [8] = biological target: T2, unphosphorylated Hsp72; assay: ATP mediated substrate release assay, unphosphorylated Hsp72; type: biochemical; conditions: 100 μM VER-155008, 2 mM ATP; Fig. S7, C to E
In short: as §3
Target sequence in this assay (P0DMV8 2-641): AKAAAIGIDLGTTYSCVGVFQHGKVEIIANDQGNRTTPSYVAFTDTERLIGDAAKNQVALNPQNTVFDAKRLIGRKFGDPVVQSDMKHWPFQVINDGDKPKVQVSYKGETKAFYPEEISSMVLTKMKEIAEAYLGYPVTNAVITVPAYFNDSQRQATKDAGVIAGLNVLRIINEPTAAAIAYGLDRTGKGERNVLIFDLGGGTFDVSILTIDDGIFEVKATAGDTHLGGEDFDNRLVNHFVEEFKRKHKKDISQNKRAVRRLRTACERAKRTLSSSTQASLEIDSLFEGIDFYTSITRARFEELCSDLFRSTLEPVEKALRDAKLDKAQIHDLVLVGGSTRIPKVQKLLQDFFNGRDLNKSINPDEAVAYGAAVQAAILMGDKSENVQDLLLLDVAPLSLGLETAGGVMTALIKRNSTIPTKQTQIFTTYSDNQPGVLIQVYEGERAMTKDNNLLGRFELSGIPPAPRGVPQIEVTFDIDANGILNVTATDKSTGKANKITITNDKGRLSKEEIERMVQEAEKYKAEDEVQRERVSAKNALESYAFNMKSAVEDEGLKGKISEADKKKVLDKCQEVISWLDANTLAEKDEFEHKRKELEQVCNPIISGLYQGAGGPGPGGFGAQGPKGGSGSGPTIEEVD

[9] = biological target: fluorescein-labeled NR peptide (F-NR); assay: fluorescence polarisation
[10] = biological target: fluorescein-labeled NR peptide (F-NR); assay: fluorescence polarisation; remark: listed apart in the source
mitotic spindle = conditions: ref [9]; cited from earlier work
[11] = tested on: spindle poles, HeLa cells; assay: FRAP of GFP-Hsp72 at spindle poles; type: cell-based; conditions: one spindle pole bleached; average of 4-5 cells from 2 experiments
pHsp72 [12] = assay: Peptide release kinetics in the presence of Hsp110, pHsp72; type: biochemical; conditions: ATP, Hsp110 and unlabeled substrate peptide
In short: as §1

pHsp72 [13] = assay: Kinetics of substrate peptide release, pHsp72; type: biochemical
In short: as §2

Chain of Heat shock protein 72 (Hsp72), unphosphorylated, full-length (P0DMV8 whole entry): as the sequence (P0DMV8 whole entry) above

Molecule: Heat shock protein 72 (Hsp72), unphosphorylated, full-length (from UniProt P0DMV8 1-641) (natural protein)
- Kd [9]: 157 µM
- Kd [10]: 3.95 µM

Molecule: T66A
- effect on spindle assembly (spindle assembly): causes defects in spindle assembly
- localization to the spindle (mitotic spindle): did not localize to the spindle

Molecule: T66E
- effect on spindle assembly (spindle assembly): can rescue the defects in spindle assembly due to NEK6 depletion
- FRAP recovery [11]: very little recovery

Molecule: pHsp72: full-length Hsp72 with incorporation of pSer^66
- fold slower peptide release rate, pHsp72 vs Hsp72, in presence of Hsp110 (pHsp72 [12]): ~ 2.7 fold
- times slower peptide release rate, pHsp72 vs unphosphorylated (pHsp72 [13]; ADP state): ~ 1.5 times
- times slower peptide release rate, pHsp72 vs unphosphorylated (pHsp72 [13]; ATP state): ~ 8 times

Molecule: pSer^66-Hsp72 (pHsp72), full-length, with genetically encoded phosphoserine at position 66 (from UniProt P0DMV8 1-641) (natural protein)
- Kd [9]: 27.6 µM

Now from value to molecule, other results behind:

- fold tighter nucleotide binding, pHsp72 vs unphosphorylated Hsp72 (pHsp72 [1]): ten times more tightly
Molecule: Nc1ncnc2c1ncn2[C@@H]1O[C@H](COP(=O)(O)OP(=O)(O)O)[C@@H](O)[C@H]1O [ADP, adenosine diphosphate]

- fold tighter nucleotide binding, pHsp72 vs unphosphorylated Hsp72 (pHsp72 [1]): 3.6 fold
Molecule: Nc1ncnc2c1ncn2[C@@H]1O[C@H](COP(=O)(O)OP(=O)(O)NP(=O)(O)O)[C@@H](O)[C@H]1O [AMP-PNP, adenylyl-imidodiphosphate]

- fold tighter nucleotide binding, pHsp72 vs unphosphorylated Hsp72 (pHsp72 [1]): twice as tightly
Molecule: Nc1ncnc2c1ncn2[C@@H]1O[C@H](COP(=O)(O)OP(=O)(O)OP(=O)(O)O)[C@@H](O)[C@H]1O [ATP, adenosine triphosphate]

- factor by which ATP weakened peptide interaction vs ADP (unphosphorylated Hsp72 [2]; unphosphorylated Hsp72, ATP vs ADP, ratio of Kd): 40
- koff (pHsp72 [3]): 0.0252 ± 0.0017 s⁻¹
- koff (pHsp72 [4]): 0.00079 ± 3e-05 s⁻¹
- koff (unphosphorylated Hsp72 [5]): 0.00123 ± 4e-05 s⁻¹
- koff (unphosphorylated Hsp72 [6]): 0.0673 ± 0.0077 s⁻¹
Molecule: CC(C)C[C@H](NC(=O)[C@H](CCCNC(=N)N)NC(=O)[C@H](CC(N)=O)NC(=O)c1ccc2c(c1)C(=O)OC21c2ccc(O)cc2Oc2cc(O)ccc21)C(=O)N[C@@H](CC(C)C)C(=O)N[C@@H](CC(C)C)C(=O)N[C@H](C(=O)NCC(=O)O)[C@@H](C)O [F-NR]

- increase of ATP-mediated rate of release of substrate peptide (pHsp72 [7]): ~ 2.6
- fold reduction of ATP substrate release rate (unphosphorylated Hsp72 [8]): ~ 8.6 fold
Molecule: N#Cc1ccc(COC[C@H]2O[C@@H](n3c(NCc4ccc(Cl)c(Cl)c4)nc4c(N)ncnc43)[C@H](O)[C@@H]2O)cc1 [VER-155008]
- effect on binding of peptide substrate (unphosphorylated Hsp72 [2]; 100 μM VER-155008, DMSO control, Fig. S7, form of Hsp72 not stated): did not affect the binding of peptide substrate
- effect on spindle assembly (spindle assembly): disrupted spindle assembly
